Experimental data published in ChEMBL document CHEMBL4402514, “Norepinephrine-Transporter-Targeted and DNA-Co-Targeted Theranostic Guanidines” (J Med Chem, 2020).

Experiments:
[1] = molecular target: T1, Sodium-dependent noradrenaline transporter (Homo sapiens, UniProt P23975); assay: Substrate activity at NET in human SK-N-SH cells assessed as drug uptake per cell at 37 kBq/ml incubated for 1 hr in presence of nonradioactive MIBG at 4 degC by filtration based gamma counting method; type: ADME
[2] = Drug uptake in human SK-N-SH cells assessed as level of 125I-incorporation into DNA after 1 hr and followed by compound washout with non-radioactive medium/PBS and measured immediately by gamma counting method relative to control; type: ADME, cell-based
Method in brief: (§1)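 SK-N-SH cells exposed to the 125I-labelled guanidine for 1 h, then washed with nonradioactive medium and PBS. Cells were either processed at once (1 h) or given fresh nonradioactive medium and returned to the incubator for 23 h (24 h). Subcellular fractions (cytoplasm, DNA) were counted by γ-counter. Values are mean and SD, n ≥ 3.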

[3] = Stability in mouse serum incubated up to 24 hrs by HPLC analysis; type: ADME, cell-free
[4] = Drug uptake in human SK-N-SH cells using 125I labelled compound by gamma counting method; type: ADME, cell-based
[5] = Drug uptake in human SK-N-SH cells assessed as level of 125I-incorporation into DNA incubated 1 hr followed by compound washout with non-radioactive medium/PBS and measured after 23 hrs by gamma counting method relative to control; type: ADME, cell-based; method in brief: as §1
[6] = Half life in human serum incubated up to 24 hrs by HPLC analysis; type: ADME, cell-free
[7] = molecular target: T1, Sodium-dependent noradrenaline transporter; assay: Substrate activity at NET in human SK-N-SH cells assessed as drug uptake per cell at 37 kBq/ml incubated for 1 hr in presence of nonradioactive MIBG at 37 degC by filtration based gamma counting method; type: ADME
[8] = Dissociation constant, pKa of compound; type: physicochemical
[9] = Partition coefficient, logP of compound; type: physicochemical; conditions: octanol/water
[10] = Ratio of tumor to blood concentration in NCR nu/nu mouse xenografted with human BE(2)-C cells at 0.44 +/- 0.1 MBq administered intratumorally after 24 hrs by gamma counting method; type: ADME, tissue-based; conditions: tumour, other
Method in brief: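 Athymic Ncr nu/nu female and male mice bearing subcutaneous BE(2)-C xenografts were given a single intratumoral injection of the 125I-labelled agent. Tumor and tissues were collected at 24 h, 125I was γ-counted, and uptake was expressed as %ID/g. The tumor-to-blood ratio was derived from the %ID/g values.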

[11] = Drug level in tumor of NCR nu/nu mouse xenografted with human BE(2)-C cells at 0.83 +/- 0.09 MBq administered intratumorally after 24 hrs by gamma counting analysis; type: ADME, tissue-based, Neoplasm; conditions: in vivo, other
Method in brief: (§2)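 Athymic Ncr nu/nu female and male mice bearing subcutaneous BE(2)-C xenografts received intratumor injections of the 125I agent. Tissues, tumor and blood were collected at 24 h and counted for radioactivity, expressed as %ID/g. Tumor-to-blood ratios were derived.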

[12] = Drug uptake in cytoplasm of human SK-N-SH cells at 39.3 +/- 0.3 kBq/mL after 24 hrs by gamma counting method relative to control; type: ADME, subcellular
Method in brief: (§3)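 SK-N-SH cells were exposed 1 h to 125I compound (≈39–40 kBq/mL), then washed with nonradioactive medium and PBS. Cells were processed immediately (1 h) or re-incubated in fresh medium for 23 h (24 h). Cytoplasmic, nuclear and DNA fractions were gamma-counted.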

[13] = Drug uptake in cytoplasm of human SK-N-SH cells at 39.3 +/- 0.3 kBq/mL after 1 hr and followed by compound washout with non-radioactive medium/PBS and measured immediately by gamma counting method relative to control; type: ADME, subcellular; method in brief: as §3
SK-N-SH [14] = assay: Anticlonogenic activity against human SK-N-SH cells assessed as number of colonies at 39.3+/- 0.3 kBq/mL after 24 hr by crystal violet staining based assay; type: functional
Method in brief: (§4)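 SK-N-SH cells exposed for 1 h to 125I-MIBG (39.3 ± 0.3 kBq/mL extracellular) or IDG (40 ± 0.5 kBq/mL). For the 1 h group, cells were washed with nonradioactive medium and PBS, harvested with trypsin and replated for the clonogenic assay. For the 24 h group, cells were washed, given fresh nonradioactive medium and incubated a further 23 h before plating. Colonies were counted.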

[15] = Drug level in tumor of NCR nu/nu mouse xenografted with human BE(2)-C cells at 0.44 +/- 0.1 MBq administered intratumorally after 24 hrs by gamma counting method; type: ADME, tissue-based, Neoplasm; conditions: in vivo, other; method in brief: as §2
[16] = Drug recovery in mouse N1E-115 cells assessed as [125I]-2'-deoxy-5-iodo-uridine level in nucleus after 24 hrs by gamma counting method relative to control; type: ADME, cell-based; conditions: n1e-115, 24 h, in the assay text read “in DNA” for “in nucleus”
Method in brief: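 N1E-115 murine neuroblastoma cells were incubated 24 h with 125I agent. Subcellular fractions (cytoplasm, nucleus, DNA pellet) were gamma-counted as percentage of recovered 125I.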

[17] = Drug level in adrenal gland of NCR nu/nu mouse xenografted with human BE(2)-C cells at 0.44 +/- 0.1 MBq administered intratumorally after 24 hrs by gamma counting method; type: ADME, tissue-based; conditions: in vivo, other; method in brief: as §2
SK-N-SH [18] = assay: Anticlonogenic activity against human SK-N-SH cells assessed as number of colonies at 39.3+/- 0.3 kBq/mL after 1 hr by crystal violet staining based assay; type: functional; method in brief: as §4
[19] = Stability in human serum assessed as intact compound level after 5 mins by HPLC analysis; type: ADME, cell-free; conditions: read-out: Stability
Method in brief: (§5)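 Radioiodinated guanidines were incubated in mouse, human or pig serum and analyzed by radio-HPLC on a C18 column at 0.8 mL/min. The gradient was 0–95% CH3CN over 50 min, then 95% for 20 min. Intact compound was fitted to monoexponential degradation to give half-life. Values are average ± std err.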

[20] = Stability in human SK-N-SH cells assessed as parent compound level after 24 hrs by HPLC analysis; type: ADME, cell-based; conditions: read-out: Stability
Method in brief: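 The compound was incubated 24 h in cell culture medium without cells or with SK-N-SH cells. Intact compound and 125IUdR catabolite were quantified by radio-HPLC on a C18 column at 0.8 mL/min, with a 0–95% CH3CN gradient over 50 min and 95% for 20 min.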

[21] = Stability in human serum assessed as intact compound level after 60 mins by HPLC analysis; type: ADME, cell-free; conditions: read-out: Stability; method in brief: as §5
[22] = Drug uptake in human SK-N-SH cells assessed as [125I]-2'-deoxy-5-iodo-uridine level at 38 kBq/mL after 24 hrs by gamma counting method; type: ADME, cell-based
Method in brief: (§6)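 SK-N-SH cells were exposed to 125I compound at an extracellular 38 kBq/mL for 1 h or continuously for 24 h. Cell-associated 125I was gamma-counted per cell.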

[23] = Drug uptake in human SK-N-SH cells assessed as [125I]-2'-deoxy-5-iodo-uridine level at 38 kBq/mL after 1 hr by gamma counting method; type: ADME, cell-based; method in brief: as §6
[24] = Stability in mouse serum incubated up to 6 hrs by HPLC analysis; type: ADME, cell-free

T1 sequence (P23975 whole entry): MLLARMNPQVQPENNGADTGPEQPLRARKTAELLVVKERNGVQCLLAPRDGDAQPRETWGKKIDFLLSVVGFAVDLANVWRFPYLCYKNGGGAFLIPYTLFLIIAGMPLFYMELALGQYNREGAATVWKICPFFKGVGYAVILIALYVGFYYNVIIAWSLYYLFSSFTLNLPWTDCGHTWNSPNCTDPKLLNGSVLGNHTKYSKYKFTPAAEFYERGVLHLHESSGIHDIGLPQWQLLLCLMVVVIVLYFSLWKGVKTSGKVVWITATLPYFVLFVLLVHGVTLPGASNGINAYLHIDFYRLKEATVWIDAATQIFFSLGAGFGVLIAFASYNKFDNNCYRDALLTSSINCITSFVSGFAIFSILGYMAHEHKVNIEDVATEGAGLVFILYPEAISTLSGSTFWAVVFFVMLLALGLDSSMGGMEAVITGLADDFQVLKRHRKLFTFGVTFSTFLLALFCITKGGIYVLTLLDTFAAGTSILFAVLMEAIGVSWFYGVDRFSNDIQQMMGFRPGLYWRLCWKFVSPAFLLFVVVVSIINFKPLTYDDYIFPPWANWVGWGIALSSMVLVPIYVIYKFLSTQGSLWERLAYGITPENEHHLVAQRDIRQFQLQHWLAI

Row | Structure (SMILES) | Stability [3] | Drug uptake [4] | half-life [6] [min] | pKa [8] | logP [9] | other results
1 | CC(C)(C)c1cc(C(C)(C)C)c2c(c1F)COP(=O)(OC[C@H]1O[C@@H](n3cc([125I])c(=O)[nH]c3=O)C[C@@H]1OC(=O)CCCCCNC(=N)N)O2 (some centres undefined) | Unstable | Dose-dependent effect and Tde | 900 | 12.1 | 4.58 | Drug uptake [1]: 0.05 mBq; Drug uptake [2]: 14%; Drug uptake [5]: 42%; Drug uptake [7]: 1.85 mBq
2 | N=C(N)NCc1cccc([125I])c1 | – | – | – | – | – | Ratio [10]: 19; Drug uptake [11]: 1.85 % ID/g; Drug uptake [12]: 74%; Drug uptake [13]: 87%; Activity (SK-N-SH [14]): 250; Drug uptake [15]: 1.85 % ID/g; Drug recovery [16]: 0%; Drug uptake [17]: 4.64 % ID/g; Activity (SK-N-SH [18]): 229
3 | N=C(N)NCCC(=O)OC[C@H]1O[C@@H](n2cc([125I])c(=O)[nH]c2=O)C[C@@H]1O | Unstable | Dose-dependent effect and Tde | 23.4 | 11.9 | -1.48 | –
4 | N=C(N)NCCCCCC(=O)OC[C@H]1O[C@@H](n2cc([125I])c(=O)[nH]c2=O)C[C@@H]1O | Unstable | Dose-dependent effect and Tde | 53.4 | 12.2 | -0.2 | remaining at 5 min [19]: 77%; Drug recovery [16]: > 99%; remaining at 24 h [20]: 30%; remaining at 1 h [21]: 47%
5 | N=C(N)NCc1cccc(I)c1 [IOBENGUANE] | – | – | – | 11.8 | 1.63 | –
6 | N=C(N)NCc1ccc(C(=O)OC[C@H]2O[C@@H](n3cc([125I])c(=O)[nH]c3=O)C[C@@H]2O)cc1 | Unstable | Dose-dependent effect and Tde | 45.6 | 11.9 | 0.26 | –
7 | N=C(N)NC[C@H]1O[C@@H](n2cc([125I])c(=O)[nH]c2=O)C[C@@H]1O | – | – | – | 11.5 | -1.3 | Drug uptake [22]: 0.00054 mBq; Drug uptake [23]: 0.00001 mBq; Stability [24]: Unstable
